# In ChEMBL document CHEMBL1138981, “Synthesis and SAR of 1,2-trans-(1-hydroxy-3-phenylprop-1-yl)cyclopentane carboxamide derivatives, a new class of sodium channel blockers” (Bioorg Med Chem Lett, 2006):
# pIC50: −log10 of the molar value.
# Assays:
# [1] = molecular target: Sodium channel protein type 9 subunit alpha (Homo sapiens, UniProt Q15858); assay: Inhibition of peripheral nerve sodium channel NaV1.7
# [2] = molecular target: T1, hERG (KCNH2) (Homo sapiens, UniProt Q12809); assay: (§1) Displacement of [35S]-labeled MK499 from hERG at 10 uM; settings: probe [35S]-MK499
# [3] = (§2) Stability in human liver microsome after 1 hr; type: ADME, microsomes; settings: liver microsomes, read-out: Stability
# [4] = Plasma clearance in rat at 1 mg/kg, iv; type: ADME, organism-based; design: dose 1 mg/kg, route intravenous
# [5] = (§3) Oral bioavailability in rat; type: ADME, organism-based; settings: in vivo
# [6] = system: Rattus norvegicus; assay: Anti-allodynic efficacy in rat chronic pain model at 3 mg/kg, po; type: ADME, organism-based; design: dose 3 mg/kg, route oral; settings: in vivo
# How it was run: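 Chronic inflammatory pain induced in rats by intradermal injection of complete Freund's adjuvant (CFA). The read-out was reversal of CFA-induced allodynia after oral dosing.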
# [7] = system: Rattus norvegicus; assay: AUC in rat at 2 mg/kg, po; type: ADME, organism-based, Plasma; design: dose 2 mg/kg, route oral; settings: in vivo
# [8] = (§4) Half life in rat at 1 mg/kg, iv; type: ADME, organism-based; design: dose 1 mg/kg, route intravenous; settings: in vivo
# [9] = Cmax in rat at 2 mg/kg, po; type: ADME, organism-based; design: dose 2 mg/kg, route oral; settings: in vivo
# [10] = molecular target: T1, hERG (KCNH2); assay: Displacement of [35S]-labeled MK499 from hERG at 1 uM; settings: probe [35S]-MK499
# [11] = molecular target: Voltage-gated inwardly rectifying potassium channel KCNH2 (Homo sapiens, UniProt Q12809); assay: as §1; settings: 10 µM
# [12] = system: Liver microsomes; assay: as §2; type: ADME; settings: microsomes, 1 h
# [13] = system: Rattus norvegicus; assay: AUC in rat at 3 mg/kg, po; type: ADME, organism-based, Plasma; design: dose 3 mg/kg, route oral; settings: in vivo
# [14] = system: Rattus norvegicus; assay: as §3; type: ADME, organism-based; settings: in vivo
# [15] = system: Rattus norvegicus; assay: (§5) Cmax in rat at 3 mg/kg, po; type: ADME, organism-based; design: dose 3 mg/kg, route oral; settings: in vivo
# [16] = system: Rattus norvegicus; assay: as §4; type: ADME, organism-based; design: dose 1 mg/kg, route intravenous; settings: in vivo
# [17] = as §5; type: ADME, organism-based; design: dose 3 mg/kg, route oral; settings: in vivo
# Sequence of Sodium channel protein type 9 subunit alpha (Q15858 whole entry): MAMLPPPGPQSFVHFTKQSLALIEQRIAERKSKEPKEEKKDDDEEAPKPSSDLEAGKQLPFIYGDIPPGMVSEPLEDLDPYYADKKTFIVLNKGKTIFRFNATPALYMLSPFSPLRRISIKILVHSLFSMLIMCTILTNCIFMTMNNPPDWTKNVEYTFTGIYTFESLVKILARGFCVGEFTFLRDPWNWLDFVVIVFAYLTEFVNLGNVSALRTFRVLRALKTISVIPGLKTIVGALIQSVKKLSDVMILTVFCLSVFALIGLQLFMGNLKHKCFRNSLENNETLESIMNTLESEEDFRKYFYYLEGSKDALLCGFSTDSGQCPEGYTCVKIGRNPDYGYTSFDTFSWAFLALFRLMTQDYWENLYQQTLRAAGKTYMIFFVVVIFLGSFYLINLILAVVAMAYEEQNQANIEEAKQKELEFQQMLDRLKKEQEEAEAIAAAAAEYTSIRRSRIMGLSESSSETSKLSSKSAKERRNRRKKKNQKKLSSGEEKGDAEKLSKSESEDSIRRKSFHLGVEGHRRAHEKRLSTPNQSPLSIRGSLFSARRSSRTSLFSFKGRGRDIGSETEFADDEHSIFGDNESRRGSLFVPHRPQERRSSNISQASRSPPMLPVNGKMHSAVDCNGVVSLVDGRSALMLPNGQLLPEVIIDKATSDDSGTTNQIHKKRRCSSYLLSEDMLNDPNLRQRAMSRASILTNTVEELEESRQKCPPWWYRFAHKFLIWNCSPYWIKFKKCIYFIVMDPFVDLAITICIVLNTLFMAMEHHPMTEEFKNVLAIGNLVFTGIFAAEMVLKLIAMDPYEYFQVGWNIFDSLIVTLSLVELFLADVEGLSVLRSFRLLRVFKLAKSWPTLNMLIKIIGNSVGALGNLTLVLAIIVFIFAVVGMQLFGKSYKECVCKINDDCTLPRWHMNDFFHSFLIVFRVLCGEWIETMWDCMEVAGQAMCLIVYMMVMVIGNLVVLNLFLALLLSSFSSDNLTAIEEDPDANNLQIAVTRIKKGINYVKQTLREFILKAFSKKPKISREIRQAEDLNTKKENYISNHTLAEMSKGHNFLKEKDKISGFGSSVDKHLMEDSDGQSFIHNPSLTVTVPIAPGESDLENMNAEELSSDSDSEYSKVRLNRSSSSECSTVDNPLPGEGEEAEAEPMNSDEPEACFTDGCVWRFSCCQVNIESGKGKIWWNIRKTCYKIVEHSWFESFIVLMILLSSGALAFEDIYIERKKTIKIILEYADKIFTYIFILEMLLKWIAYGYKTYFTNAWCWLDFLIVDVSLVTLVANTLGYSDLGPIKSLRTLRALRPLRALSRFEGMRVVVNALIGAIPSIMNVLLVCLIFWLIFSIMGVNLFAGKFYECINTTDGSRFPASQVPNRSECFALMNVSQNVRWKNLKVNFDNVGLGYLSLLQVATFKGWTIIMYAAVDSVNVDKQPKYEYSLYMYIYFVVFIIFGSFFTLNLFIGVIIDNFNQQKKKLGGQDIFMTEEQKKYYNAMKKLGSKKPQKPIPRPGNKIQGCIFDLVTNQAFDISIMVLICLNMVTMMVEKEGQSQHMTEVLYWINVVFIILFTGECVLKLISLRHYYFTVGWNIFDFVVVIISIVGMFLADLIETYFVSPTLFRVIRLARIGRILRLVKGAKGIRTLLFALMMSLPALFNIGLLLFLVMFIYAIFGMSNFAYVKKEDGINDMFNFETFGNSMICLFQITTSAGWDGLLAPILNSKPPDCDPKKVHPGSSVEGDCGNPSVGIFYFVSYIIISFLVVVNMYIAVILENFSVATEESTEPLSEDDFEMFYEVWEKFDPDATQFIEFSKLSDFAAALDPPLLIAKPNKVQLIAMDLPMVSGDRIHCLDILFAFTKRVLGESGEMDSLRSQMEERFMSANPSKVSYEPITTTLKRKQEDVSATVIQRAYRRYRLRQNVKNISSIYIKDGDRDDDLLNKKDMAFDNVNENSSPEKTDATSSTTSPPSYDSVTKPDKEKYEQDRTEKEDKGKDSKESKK
# T1 sequence (Q12809 whole entry): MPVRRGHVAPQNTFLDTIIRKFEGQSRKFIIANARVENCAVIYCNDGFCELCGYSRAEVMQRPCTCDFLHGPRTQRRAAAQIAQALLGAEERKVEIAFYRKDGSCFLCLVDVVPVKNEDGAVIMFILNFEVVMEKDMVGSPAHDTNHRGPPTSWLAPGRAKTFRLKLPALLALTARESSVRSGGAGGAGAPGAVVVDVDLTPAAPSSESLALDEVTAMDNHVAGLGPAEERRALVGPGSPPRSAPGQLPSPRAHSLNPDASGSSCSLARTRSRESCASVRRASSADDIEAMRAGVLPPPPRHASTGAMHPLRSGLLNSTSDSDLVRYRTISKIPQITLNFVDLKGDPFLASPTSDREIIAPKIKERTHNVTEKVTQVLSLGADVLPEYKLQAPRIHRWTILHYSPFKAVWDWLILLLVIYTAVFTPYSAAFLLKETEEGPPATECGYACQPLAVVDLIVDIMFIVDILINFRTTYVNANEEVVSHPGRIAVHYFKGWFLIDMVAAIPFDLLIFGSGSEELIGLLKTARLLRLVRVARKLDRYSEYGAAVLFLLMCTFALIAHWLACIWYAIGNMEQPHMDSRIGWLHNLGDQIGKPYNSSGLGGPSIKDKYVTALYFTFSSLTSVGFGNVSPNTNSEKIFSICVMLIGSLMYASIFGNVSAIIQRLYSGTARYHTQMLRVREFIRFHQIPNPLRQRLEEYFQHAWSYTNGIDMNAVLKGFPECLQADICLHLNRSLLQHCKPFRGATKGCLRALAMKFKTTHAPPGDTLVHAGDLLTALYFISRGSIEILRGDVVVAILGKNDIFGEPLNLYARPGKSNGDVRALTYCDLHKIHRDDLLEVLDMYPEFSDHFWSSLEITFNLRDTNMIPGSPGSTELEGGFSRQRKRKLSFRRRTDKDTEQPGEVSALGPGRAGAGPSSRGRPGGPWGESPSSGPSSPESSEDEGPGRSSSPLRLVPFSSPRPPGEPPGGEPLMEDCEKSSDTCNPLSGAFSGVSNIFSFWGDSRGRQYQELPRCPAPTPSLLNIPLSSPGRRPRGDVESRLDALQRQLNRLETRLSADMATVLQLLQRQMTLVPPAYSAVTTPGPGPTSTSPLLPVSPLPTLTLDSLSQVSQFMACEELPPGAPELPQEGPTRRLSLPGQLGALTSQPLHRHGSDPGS
# Sequence of Voltage-gated inwardly rectifying potassium channel KCNH2 (Q12809 whole entry): as above
SMILES,pIC50 [1],inhibition at 10 µM [2],further results
O=C(NCc1ccccc1C(F)(F)F)[C@@H]1CCC[C@H]1C(O)CCc1cccc(OC(F)(F)F)c1 (relative stereo),6.36,78%,–
CS(=O)(=O)c1ccc(CCC(O)[C@@H]2CCC[C@H]2C(=O)NCc2ccc(OC(F)(F)F)cc2)cc1 (relative stereo),< 5.52,–,–
COc1ccc(CCC(O)[C@@H]2CCC[C@H]2C(=O)NCc2cc(Cl)cc(Cl)c2)cc1 (relative stereo),5.92,70%,–
O=C(NCc1cc(Cl)cc(Cl)c1)[C@@H]1CCC[C@H]1C(O)CCc1ccccc1 (relative stereo),6.01,91%,–
CN(Cc1ccc(-c2ccccc2S(N)(=O)=O)cc1)C(=O)[C@@H]1CCC[C@H]1C(=O)NCc1ccc(OC(F)(F)F)cc1 (relative stereo),6.54,54%,remaining at 1 h [3]: 4%; clearance [4]: 14 mL/min/kg; bioavailability [5]: 44%; Efficacy [6]: 43%; AUC [7]: 1.8 µM·h; half-life [8]: 1 h; Cmax [9]: 1000 nM
O=C(NC[C@@H]1CCC[C@H]1C(O)CCc1ccccc1)c1ccc(OC(F)(F)F)cc1 (relative stereo),6.48,84%,inhibition at 1 µM [10]: 45%
O=C(NCc1ccccc1)[C@@H]1CCC[C@H]1C(O)CCc1ccc(OC(F)(F)F)cc1 (stereo in doubt; 13A),6.28,–,Inhibition [11]: 68%
O=C(NCc1ccccc1)[C@@H]1CCC[C@H]1C(O)CCc1ccccc1 (relative stereo),< 5.52,–,–
O=C(NCc1ccccc1)[C@@H]1CCC[C@H]1C(O)CCc1ccc(OC(F)(F)F)cc1 (stereo in doubt; 13B),6.44,60%,Stability [12]: 49%; AUC [13]: 9 µM·h; clearance [4]: 9 mL/min/kg; F [14]: 65%; Efficacy [6]: 31%; half-life [8]: 1.6 h; Cmax [15]: 2300 nM
O=S(=O)(NC[C@@H]1CCC[C@H]1C(O)CCc1ccccc1)c1ccc(OC(F)(F)F)cc1 (relative stereo),6.20,90%,–
O=C(NCc1ccccc1)[C@@H]1CCC[C@H]1C(O)CCc1ccccc1OC(F)(F)F (relative stereo),6.49,92%,–
O=C(NCc1cc(Cl)cc(Cl)c1)[C@@H]1CCC[C@H]1C(O)CCc1ccc(OC(F)(F)F)cc1 (relative stereo),6.06,93%,–
O=C(NCc1ccccc1)[C@@H]1CCC[C@H]1C(O)CCc1ccc(OC(F)(F)F)cc1 (stereo in doubt; 13),6.19,–,Stability [12]: 13%; AUC [13]: 5.3 µM·h; F [14]: 40%; Efficacy [6]: 25%; T1/2 [16]: 1.6 h; Inhibition [11]: 52%; Cmax [17]: 1900 nM
CN(Cc1ccccc1)C(=O)[C@@H]1CCC[C@H]1C(=O)NCc1ccc(OC(F)(F)F)cc1 (relative stereo),5.83,–,–
OC(CCc1ccccc1)[C@@H]1CCC[C@H]1OCCc1cc(Cl)cc(Cl)c1 (relative stereo),< 5.52,40%,–
O=C(NCc1cc(Cl)cc(Cl)c1)[C@@H]1CCC[C@H]1C(O)CCc1ccccc1OC(F)(F)F (relative stereo),5.94,73%,–
OC(CCc1ccccc1)[C@@H]1CCC[C@H]1OCCc1ccc(OC(F)(F)F)cc1 (relative stereo),< 5.52,70%,–
O=C(NCc1cc(Cl)cc(Cl)c1)[C@@H]1CCC[C@H]1C(O)CCc1cccc(OC(F)(F)F)c1 (relative stereo),6.36,87%,–
O=C(NCc1ccccc1)[C@@H]1CCC[C@H]1C(O)CCc1cccc(OC(F)(F)F)c1 (relative stereo),6.64,89%,–
O=S(=O)(NC[C@@H]1CCC[C@H]1C(O)CCc1ccccc1)c1cc(Cl)cc(Cl)c1 (relative stereo),< 5.52,90%,–
OC(CCc1ccccc1)[C@@H]1CCC[C@H]1COCc1ccc(OC(F)(F)F)cc1 (relative stereo),6.09,65%,–
O=C(NC[C@@H]1CCC[C@H]1C(O)CCc1ccccc1)c1cc(Cl)cc(Cl)c1 (relative stereo),< 5.52,79%,–
OC(CCc1ccccc1)[C@@H]1CCC[C@H]1COCc1cc(Cl)cc(Cl)c1 (relative stereo),5.95,59%,–
